≈ marks a conversion by molar mass, not a printed value. Calls of active or inactive are those of the source.

Data set [1] concerns Staphylococcus aureus. The experiment in a line: Antibacterial activity against Staphylococcus aureus RN4220 NRS107 clinical isolate after 20 hrs by broth microdilution method. The format is functional. Particulars: RN4220 NRS107, 20 h. In outline:
(§1)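 CLSI broth microdilution in cation-adjusted Mueller Hinton broth; compounds serially diluted, triplicate samples; 37 °C, 20 h. MIC read visually as lowest concentration with no visible growth; mean of triplicate determinations reported.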
In general terms: In broth dilution the organism is exposed to a series of concentrations in liquid medium.

The test system of data set [2] is Staphylococcus aureus. The experiment in a line: Bactericidal activity against Staphylococcus aureus RN4220 NRS107 clinical isolate after 18 hrs by broth microdilution method. The format is functional. Particulars: RN4220 NRS107, 18 h. An outline of the steps: (§2)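 From MIC wells without visible growth, 5 uL spotted onto Tryptic soy agar, incubated 37 °C for at least 18 h; MBC taken as lowest concentration giving 99.9% growth inhibition.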

Data set [3] has as its system Staphylococcus aureus. The experiment in a line: Antibacterial activity against methicillin-resistant Staphylococcus aureus USA400 NRS123 clinical isolate after 20 hrs by broth microdilution method. The format is functional. Particulars: USA400 NRS123, 20 h. In outline: as §1
Data set [4] has as its system Staphylococcus aureus. The data set can be described thus: Bactericidal activity against methicillin-resistant Staphylococcus aureus USA400 NRS123 clinical isolate after 18 hrs by broth microdilution method. Type of data set: functional. Particulars: USA400 NRS123, 18 h. In outline:
as §2

Data set [5] concerns Staphylococcus aureus. The experiment in a line: Antibacterial activity against methicillin-resistant Staphylococcus aureus USA100 NRS382 clinical isolate after 20 hrs by broth microdilution method. The format is functional. Particulars: USA100 NRS382, 20 h. An outline of the steps: as §1
Data set [6] concerns Staphylococcus aureus. The experiment in a line: Bactericidal activity against methicillin-resistant Staphylococcus aureus USA100 NRS382 clinical isolate after 18 hrs by broth microdilution method. Type of data set: functional. Particulars: USA100 NRS382, 18 h. In outline:
as §2

Data set [7] concerns Staphylococcus aureus. The experiment in a line: Antibacterial activity against methicillin-resistant Staphylococcus aureus USA200 NRS383 clinical isolate after 20 hrs by broth microdilution method. The format is functional. The note with it: USA200 NRS383, 20 h. An outline of the steps:
as §1

For data set [8], the system named is Staphylococcus aureus. The data set can be described thus: Bactericidal activity against methicillin-resistant Staphylococcus aureus USA200 NRS383 clinical isolate after 18 hrs by broth microdilution method. The format is functional. The note with it: USA200 NRS383, 18 h. An outline of the steps: as §2
Data set [9] concerns Staphylococcus aureus. The data set can be described thus: Antibacterial activity against methicillin-resistant Staphylococcus aureus USA300 NRS384 clinical isolate after 20 hrs by broth microdilution method. The format is functional. Particulars: USA300 NRS384, 20 h. In outline: as §1
Data set [10] concerns Staphylococcus aureus. The data set can be described thus: Bactericidal activity against methicillin-resistant Staphylococcus aureus USA300 NRS384 clinical isolate after 18 hrs by broth microdilution method. The format is functional. The note with it: USA300 NRS384, 18 h. An outline of the steps:
as §2

Data set [11] concerns Staphylococcus aureus. The data set can be described thus: Antibacterial activity against vancomycin-resistant Staphylococcus aureus VRSA4 after 20 hrs by broth microdilution method. Type of data set: functional. The note with it: VRSA4, 20 h. In outline:
as §1

Data set [12] relates to Staphylococcus aureus. The experiment in a line: Bactericidal activity against vancomycin-resistant Staphylococcus aureus VRSA4 after 18 hrs by broth microdilution method. Type of data set: functional. The note with it: VRSA4, 18 h. An outline of the steps: as §2
Data set [13] has as its system Staphylococcus aureus. The experiment in a line: Antibacterial activity against vancomycin-resistant Staphylococcus aureus VRSA10 after 20 hrs by broth microdilution method. Particulars: VRSA10, 20 h. The format is functional. In outline:
as §1

Data set [14] has as its system Staphylococcus aureus. The experiment in a line: Bactericidal activity against vancomycin-resistant Staphylococcus aureus VRSA10 after 18 hrs by broth microdilution method. Type of data set: functional. The note with it: VRSA10, 18 h. An outline of the steps: as §2
Data set [15] deals with Staphylococcus aureus. The data set can be described thus: Bactericidal activity against methicillin-resistant Staphylococcus aureus USA400 assessed as time required to reduce log10CFU of bacterial load at 4 times MIC by time kill assay. The format is functional.
A further data set relates to HaCaT. The experiment in a line: Cytotoxicity against human HaCaT cells up to 32 ug/ml after 2 hrs by MTS assay. Type of data set: cell-based. An outline of the steps: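 Keratinocytes grown in DMEM with 10% FBS at 37 °C, 5% CO2; exposed in triplicate to 8, 16, 32 and 64 µg/mL for 2 h. DMSO-matched controls. MTS added for 4 h, absorbance at 490 nm. Viability expressed as % of DMSO-treated cells (mean of triplicate ± SD); one-way ANOVA with Dunnett's test, P < 0.05.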

The next data set relates to J774. The data set can be described thus: Cytotoxicity against mouse J774 cells at 8 ug/ml after 24 hrs by MTS assay. Particulars: j774, 24 h. Type of data set: cell-based. An outline of the steps: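 Murine macrophages cultured in DMEM plus 10% FBS, 37 °C, 5% CO2; compounds at 8, 16, 32, 64 µg/mL in triplicate for 24 h against DMSO-matched controls. MTS reagent 4 h, read at OD490. Viability as % of DMSO control (triplicate mean ± SD); one-way ANOVA, Dunnett's post hoc, P < 0.05.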
In general terms: Tetrazolium dyes change colour on reduction, which living cells bring about.

The subject of data set [16] is Staphylococcus aureus. The data set can be described thus: Bactericidal activity against methicillin-resistant Staphylococcus aureus USA400 NRS123 clinical isolate assessed as disruption of bacterial membrane by measuring leakage of 260 nM absorbing material at 5 times MIC after 30 mins by spectrophotometric method. The format is functional.
Data set [17] has as its system Staphylococcus aureus. The data set can be described thus: Bactericidal activity against methicillin-resistant Staphylococcus aureus USA400 NRS123 clinical isolate assessed as disruption of bacterial membrane by measuring leakage of 280 nM absorbing material at 5 times MIC after 30 mins by spectrophotometric method. Type of data set: functional.
Data set [18] has as its system Staphylococcus aureus. The data set can be described thus: Antibacterial activity against methicillin-resistant Staphylococcus aureus USA400 NRS123 clinical isolate preincubated followed by bacterial subculturing for 2 weeks. Type of data set: functional.
In data set [19] the test system is Staphylococcus aureus. The experiment in a line: Antibacterial activity against methicillin-resistant Staphylococcus aureus USA100 NRS382 clinical isolate preincubated followed by bacterial subculturing for 2 weeks. Type of data set: functional.
Data set [20] concerns Staphylococcus aureus. The data set can be described thus: Antibacterial activity against methicillin-resistant Staphylococcus aureus USA200 NRS383 clinical isolate preincubated followed by bacterial subculturing for 2 weeks. Type of data set: functional.
The test system of data set [21] is Staphylococcus aureus. The data set can be described thus: Antibacterial activity against methicillin-resistant Staphylococcus aureus USA300 NRS384 clinical isolate preincubated followed by bacterial subculturing for 2 weeks. Type of data set: functional.

Consider `C/C(=N\NC(=N)N)c1ccc(NC(=O)Nc2ccc(OCCC(C)C)cc2)cc1`, for which the minimum inhibitory concentration (MIC) (as a rule, the smallest concentration in the dilution series that meets the test's criterion for growth inhibition) was determined as 2 µg/mL (≈ 5.04 µM) with Staphylococcus aureus [1]; 2 µg/mL (≈ 5.04 µM) with Staphylococcus aureus [3]; 4 µg/mL (≈ 10.1 µM) against Staphylococcus aureus [5]; 2 µg/mL (≈ 5.04 µM) against Staphylococcus aureus [7]; 2 µg/mL (≈ 5.04 µM) against Staphylococcus aureus [9]; 4 µg/mL (≈ 10.1 µM) in the data set on Staphylococcus aureus [11]. Further, the lowest concentration to inhibit growth in the data set with Staphylococcus aureus [13] (MIC) was 2 µg/mL (≈ 5.04 µM). Further, the minimal bactericidal concentration (MBC) with Staphylococcus aureus [2], in the data set on Staphylococcus aureus [4], against Staphylococcus aureus [6], in the data set with Staphylococcus aureus [8], in the data set on Staphylococcus aureus [10] and in the data set with Staphylococcus aureus [12] was 4 µg/mL (≈ 10.1 µM) in each case. In the data set on Staphylococcus aureus [14], the MBC (as a rule, the smallest concentration meeting the test's criterion for killing) turned out to be 4 µg/mL (≈ 10.1 µM). The Time entry with Staphylococcus aureus [15] is recorded as “<=4 hr”. The Activity result with HaCaT is “Non-Toxic”; in the data set with J774, “Toxic”. In addition, the outcome in the data set on Staphylococcus aureus [16] and in the data set with Staphylococcus aureus [17] was inactive. For the same compound, the outcome in the data set with Staphylococcus aureus [18], in the data set on Staphylococcus aureus [19], in the data set on Staphylococcus aureus [20] and with Staphylococcus aureus [21] was Active.

Values taken from ChEMBL document CHEMBL4014276, “Diphenylurea derivatives for combating methicillin- and vancomycin-resistant Staphylococcus aureus” (Eur J Med Chem, 2017).
